Results as given in ChEMBL document CHEMBL1142964, “Synthesis and biological evaluation of [18F]bicalutamide, 4-[76Br]bromobicalutamide, and 4-[76Br]bromo-thiobicalutamide as non-steroidal androgens for prostate cancer imaging” (J Med Chem, 2007).

Experiments:
Androgen receptor = biological target: T1, Androgen receptor (Rattus norvegicus, UniProt P15207); assay: Binding affinity to rat AR
T1 sequence (P15207 whole entry): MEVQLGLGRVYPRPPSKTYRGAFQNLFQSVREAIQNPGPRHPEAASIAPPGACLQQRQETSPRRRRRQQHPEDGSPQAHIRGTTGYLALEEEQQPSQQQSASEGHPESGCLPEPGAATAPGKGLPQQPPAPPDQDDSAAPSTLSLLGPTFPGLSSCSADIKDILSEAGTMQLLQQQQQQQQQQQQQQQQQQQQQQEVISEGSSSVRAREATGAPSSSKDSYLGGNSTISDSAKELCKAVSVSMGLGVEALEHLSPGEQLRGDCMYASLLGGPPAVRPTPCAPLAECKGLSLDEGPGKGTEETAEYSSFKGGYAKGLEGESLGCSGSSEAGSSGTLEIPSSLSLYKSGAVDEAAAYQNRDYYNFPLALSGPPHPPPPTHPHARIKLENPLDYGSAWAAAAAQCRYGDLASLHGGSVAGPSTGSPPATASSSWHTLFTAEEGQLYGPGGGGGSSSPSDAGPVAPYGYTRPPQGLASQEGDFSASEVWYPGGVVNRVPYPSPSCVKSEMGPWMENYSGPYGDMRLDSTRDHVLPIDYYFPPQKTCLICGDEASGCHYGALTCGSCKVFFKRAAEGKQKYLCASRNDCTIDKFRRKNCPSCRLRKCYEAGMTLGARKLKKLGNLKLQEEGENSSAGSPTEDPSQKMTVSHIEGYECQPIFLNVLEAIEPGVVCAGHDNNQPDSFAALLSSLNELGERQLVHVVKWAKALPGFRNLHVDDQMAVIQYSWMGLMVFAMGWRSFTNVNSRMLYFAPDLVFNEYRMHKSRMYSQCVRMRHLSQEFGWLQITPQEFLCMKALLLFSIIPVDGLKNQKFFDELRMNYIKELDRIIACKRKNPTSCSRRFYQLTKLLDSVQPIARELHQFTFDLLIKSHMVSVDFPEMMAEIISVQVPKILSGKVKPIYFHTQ

Muscle tissue [1] = assay: Biodistribution in muscle of iv dosed testis-intact Sprague-Dawley rat after 1 hr block; type: ADME, organism-based; details: in vivo
Outline: (§1)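 76Br-tracer in 10% ethanol-saline, given iv by tail vein to mature male Sprague-Dawley rats (250 g) castrated 7 days before. Doses were 4 µCi/animal (1 h) and 7 µCi/animal (18 h). Block group used testes-intact rats, with the AR saturated by endogenous androgen. Five animals per group. Tissues were excised, weighed, saline-washed, blotted and counted. %ID/g was taken against injected-dose standards.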

[2] = Biodistribution in blood of iv dosed CWR22 tumor bearing mouse with 17alpha-methyltestosterone-induced androgen block after 90 min; type: ADME, organism-based; details: human, read-out: Drug uptake
Outline: (§2)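 Mature male mice (25 g) bearing flank CWR22 prostate tumors received DES (0.2 mg in 0.1 mL sesame oil, sc) 24 and 3 h before the tracer. 76Br-tracer, 6 µCi/animal in 10% ethanol-saline, was given iv by tail vein. Mice were killed at 30 or 90 min. Block set was co-injected with 8 µg 17α-methyltestosterone. Five animals per point. Results are %ID/g.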

[3] = Biodistribution in muscle of iv dosed CWR22 tumor bearing mouse after 60 min; type: ADME, organism-based, Muscle tissue; details: human, read-out: Drug uptake
[4] = Biodistribution in muscle of iv dosed CWR22 tumor bearing mouse with 17alpha-methyltestosterone-induced androgen block after 90 min; type: ADME, organism-based; details: human, read-out: Drug uptake; outline: as §2
[5] = Biodistribution in blood of iv dosed CWR22 tumor bearing mouse after 30 min; type: ADME, organism-based; details: human, read-out: Drug uptake; outline: as §2
[6] = Biodistribution in prostate of iv dosed Sprague-Dawley rat after 18 hrs; type: ADME, organism-based, Prostate gland; details: read-out: Drug uptake; outline: as §1
Bone [7] = assay: Biodistribution in bone of iv dosed testis-intact Sprague-Dawley rat after 1 hr block; type: ADME, organism-based, Bone element; details: in vivo; outline: as §1
[8] = Biodistribution in tumor of iv dosed CWR22 tumor bearing mouse after 30 min; type: ADME, organism-based; details: human, read-out: Drug uptake; outline: as §2
[9] = Biodistribution in kidney of iv dosed Sprague-Dawley rat after 18 hrs; type: ADME, organism-based; details: read-out: Drug uptake; outline: as §1
Bone [10] = assay: Biodistribution in bone of iv dosed testis-intact Sprague-Dawley rat after 18 hrs block; type: ADME, organism-based, Bone element; details: in vivo; outline: as §1
[11] = Biodistribution in liver of iv dosed testis-intact Sprague-Dawley rat after 1 hr block; type: ADME, organism-based; details: male, read-out: Drug uptake; outline: as §1
[12] = Biodistribution in prostate of iv dosed CWR22 tumor bearing mouse after 30 min; type: ADME, organism-based, Prostate gland; details: human, read-out: Drug uptake; outline: as §2
Blood [13] = assay: Biodistribution in blood of iv dosed testis-intact Sprague-Dawley rat after 1 hr block; type: ADME, organism-based; details: in vivo; outline: as §1
[14] = Ratio of drug uptake in prostate to muscle in iv dosed Sprague-Dawley rat after 1 hr; type: ADME, organism-based, Prostate gland; details: in vivo
Outline: (§3)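 Castrated male Sprague-Dawley rats were dosed iv (tail vein) with 4 µCi 76Br-tracer in 10% ethanol-saline and killed at 1 h, five per group. Tissues were weighed and counted and %ID/g calculated against dose standards. Ratios are prostate %ID/g over blood or muscle %ID/g.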

Kidney [15] = assay: Biodistribution in kidney of iv dosed testis-intact Sprague-Dawley rat after 1 hr block; type: ADME, organism-based; details: in vivo; outline: as §1
[16] = Biodistribution in blood of iv dosed Sprague-Dawley rat after 1 hr; type: ADME, organism-based; details: read-out: Drug uptake; outline: as §1
[17] = Ratio of drug uptake in prostate to blood in iv dosed Sprague-Dawley rat after 1 hr; type: ADME, organism-based, Prostate gland; outline: as §3
[18] = Biodistribution in tumor of iv dosed CWR22 tumor bearing mouse after 60 min; type: ADME, organism-based; details: human, read-out: Drug uptake
[19] = Biodistribution in muscle of iv dosed Sprague-Dawley rat after 18 hrs; type: ADME, organism-based, Muscle tissue; details: read-out: Drug uptake; outline: as §1
Prostate gland [20] = assay: Biodistribution in prostate of iv dosed testis-intact Sprague-Dawley rat after 18 hrs block; type: ADME, organism-based; details: in vivo; outline: as §1
[21] = Biodistribution in prostate of iv dosed CWR22 tumor bearing mouse after 60 min; type: ADME, organism-based, Prostate gland; details: human, read-out: Drug uptake
[22] = Biodistribution in blood of iv dosed Sprague-Dawley rat after 18 hrs; type: ADME, organism-based; details: read-out: Drug uptake; outline: as §1
Blood [23] = assay: Biodistribution in blood of iv dosed testis-intact Sprague-Dawley rat after 18 hrs block; type: ADME, organism-based; details: in vivo; outline: as §1
[24] = Biodistribution in liver of iv dosed CWR22 tumor bearing mouse after 60 min; type: ADME, organism-based; details: human, read-out: Drug uptake
[25] = Biodistribution in liver of iv dosed CWR22 tumor bearing mouse after 30 min; type: ADME, organism-based; details: human, read-out: Drug uptake; outline: as §2
[26] = Biodistribution in liver of iv dosed Sprague-Dawley rat after 1 hr; type: ADME, organism-based; details: read-out: Drug uptake; outline: as §1
[27] = Biodistribution in bone of iv dosed Sprague-Dawley rat after 18 hrs; type: ADME, organism-based, Bone element; details: read-out: Drug uptake; outline: as §1
[28] = Biodistribution in kidney of iv dosed Sprague-Dawley rat after 1 hr; type: ADME, organism-based; details: read-out: Drug uptake; outline: as §1
[29] = Biodistribution in prostate of iv dosed Sprague-Dawley rat after 1 hr; type: ADME, organism-based, Prostate gland; details: read-out: Drug uptake; outline: as §1
Prostate gland [30] = assay: Biodistribution in prostate of iv dosed testis-intact Sprague-Dawley rat after 1 hr block; type: ADME, organism-based; details: in vivo; outline: as §1
[31] = Biodistribution in liver of iv dosed CWR22 tumor bearing mouse with 17alpha-methyltestosterone-induced androgen block after 90 min; type: ADME, organism-based; details: human, in vivo, 1.5 h; outline: as §2
[32] = Biodistribution in muscle of iv dosed Sprague-Dawley rat after 1 hr; type: ADME, organism-based, Muscle tissue; details: read-out: Drug uptake; outline: as §1
[33] = Biodistribution in bone of iv dosed Sprague-Dawley rat after 1 hr; type: ADME, organism-based, Bone element; details: read-out: Drug uptake; outline: as §1
[34] = Biodistribution in kidney of iv dosed CWR22 tumor bearing mouse with 17alpha-methyltestosterone-induced androgen block after 90 min; type: ADME, organism-based; details: human, in vivo, 1.5 h; outline: as §2
Kidney [35] = assay: Biodistribution in kidney of iv dosed testis-intact Sprague-Dawley rat after 18 hrs block; type: ADME, organism-based; details: in vivo; outline: as §1
[36] = Biodistribution in muscle of iv dosed CWR22 tumor bearing mouse after 30 min; type: ADME, organism-based, Muscle tissue; details: human, read-out: Drug uptake; outline: as §2
[37] = Biodistribution in blood of iv dosed CWR22 tumor bearing mouse after 60 min; type: ADME, organism-based; details: human, in vivo, 1 h
Liver = assay: Biodistribution in liver of iv dosed testis-intact Sprague-Dawley rat after 18 hrs block; type: ADME, organism-based; details: in vivo; outline: as §1
Muscle tissue [38] = assay: Biodistribution in muscle of iv dosed testis-intact Sprague-Dawley rat after 18 hrs block; type: ADME, organism-based; details: in vivo; outline: as §1
[39] = Biodistribution in liver of iv dosed Sprague-Dawley rat after 18 hrs; type: ADME, organism-based; details: read-out: Drug uptake; outline: as §1
[40] = Biodistribution in kidney of iv dosed CWR22 tumor bearing mouse after 30 min; type: ADME, organism-based; details: human, read-out: Drug uptake; outline: as §2
[41] = Biodistribution in prostate of iv dosed CWR22 tumor bearing mouse with 17alpha-methyltestosterone-induced androgen block after 90 min; type: ADME, organism-based, Prostate gland; details: human, read-out: Drug uptake; outline: as §2
[42] = Biodistribution in kidney of iv dosed CWR22 tumor bearing mouse after 60 min; type: ADME, organism-based; details: human, read-out: Drug uptake
[43] = Biodistribution in tumor of iv dosed CWR22 tumor bearing mouse with 17alpha-methyltestosterone-induced androgen block after 90 min; type: ADME, organism-based; details: human, in vivo, 1.5 h; outline: as §2

CC(O)(CS(=O)(=O)c1ccc(Br)cc1)C(=O)Nc1ccc(C#N)c(C(F)(F)F)c1 (stereo not given)
Kd (Androgen receptor): 110 nM

CC(O)(CS(=O)(=O)c1ccc([76Br])cc1)C(=O)Nc1ccc(C#N)c(C(F)(F)F)c1 (stereo not given)
Drug uptake (Muscle tissue [1]): 0.38 % ID/g | tissue uptake at 1.5 h [2]: 3 %ID/g | tissue uptake at 1 h [3]: 2.9 %ID/g | tissue uptake at 1.5 h [4]: 2.8 %ID/g | tissue uptake at 0.5 h [5]: 2.7 %ID/g | tissue uptake at 18 h [6]: 0.27 %ID/g | Drug uptake (Bone [7]): 0.31 % ID/g | tissue uptake at 0.5 h [8]: 2.5 %ID/g | tissue uptake at 18 h [9]: 0.36 %ID/g | Drug uptake (Bone [10]): 0.12 % ID/g | tissue uptake at 1 h [11]: 2.5 %ID/g | tissue uptake at 0.5 h [12]: 2.2 %ID/g | Drug uptake (Blood [13]): 0.62 % ID/g | Ratio [14]: 2.9 | Drug uptake (Kidney [15]): 1 % ID/g | tissue uptake at 1 h [16]: 0.56 %ID/g | Kp at 1 h [17]: 1.8 | tissue uptake at 1 h [18]: 3.8 %ID/g | tissue uptake at 18 h [19]: 0.15 %ID/g | Drug uptake (Prostate gland [20]): 0.22 % ID/g | tissue uptake at 1 h [21]: 2.8 %ID/g | tissue uptake at 18 h [22]: 0.34 %ID/g | Drug uptake (Blood [23]): 0.29 % ID/g | tissue uptake at 1 h [24]: 18 %ID/g | tissue uptake at 0.5 h [25]: 15 %ID/g | tissue uptake at 1 h [26]: 2.1 %ID/g | tissue uptake at 18 h [27]: 0.13 %ID/g | tissue uptake at 1 h [28]: 1 %ID/g | tissue uptake at 1 h [29]: 1 %ID/g | Drug uptake (Prostate gland [30]): 0.68 % ID/g | Drug uptake [31]: 14 % ID/g | tissue uptake at 1 h [32]: 0.34 %ID/g | tissue uptake at 1 h [33]: 0.28 %ID/g | Drug uptake [34]: 7.6 % ID/g | Drug uptake (Kidney [35]): 0.26 % ID/g | tissue uptake at 0.5 h [36]: 2.5 %ID/g | Drug uptake [37]: 3.5 % ID/g | Drug uptake (Liver): 0.36 % ID/g | Drug uptake (Muscle tissue [38]): 0.11 % ID/g | tissue uptake at 18 h [39]: 0.56 %ID/g | tissue uptake at 0.5 h [40]: 7.2 %ID/g | tissue uptake at 1.5 h [41]: 3.4 %ID/g | tissue uptake at 1 h [42]: 7.8 %ID/g | Drug uptake [43]: 4.5 % ID/g
